Reference: ChEMBL document CHEMBL4007422 (J Med Chem, 2017)
pIC50: −log10 of the molar value. Active and inactive are the calls of the source. The calls are words filed in the database; no cut-off is given here.

What was measured:
[1] = target: 5-hydroxytryptamine receptor 4 (Homo sapiens) (UniProt Q13639); assay: Displacement of [3H]-GR113808 from recombinant human 5-HT4B receptor expressed in Chem1 cell membranes after 120 mins by microbeta scintillation counting analysis
[2] = target: 5-hydroxytryptamine receptor 7 (Rattus norvegicus) (UniProt P32305); assay: Binding affinity to recombinant rat 5-HT7 receptor expressed in CHOK1 cells assessed as inhibition of 5-HT stimulated cAMP accumulation after 4 hrs by luciferase reporter gene assay; format: cell-based
5-hydroxytryptamine receptor 7 (Rattus norvegicus), sequence (P32305 whole entry): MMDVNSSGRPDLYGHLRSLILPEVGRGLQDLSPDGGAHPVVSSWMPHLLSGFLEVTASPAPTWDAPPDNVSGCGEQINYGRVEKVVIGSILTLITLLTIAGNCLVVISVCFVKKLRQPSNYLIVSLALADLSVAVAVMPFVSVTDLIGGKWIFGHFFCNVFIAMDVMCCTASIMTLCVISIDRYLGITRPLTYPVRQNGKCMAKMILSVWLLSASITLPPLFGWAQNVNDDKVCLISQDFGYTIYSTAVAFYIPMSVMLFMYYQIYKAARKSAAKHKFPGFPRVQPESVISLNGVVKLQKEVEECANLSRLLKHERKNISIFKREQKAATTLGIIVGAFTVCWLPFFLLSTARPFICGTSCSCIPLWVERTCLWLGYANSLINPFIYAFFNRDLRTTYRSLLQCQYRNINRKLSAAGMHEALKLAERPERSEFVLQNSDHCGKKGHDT

[3] = Cmax in Wistar rat at 10 mg/kg, po by LC-MS/MS analysis; format: ADME, organism-based; parameters: dose 10 mg/kg, route oral; conditions: in vivo
[4] = Half life in Wistar rat at 10 mg/kg, iv by LC-MS/MS analysis; format: ADME, organism-based; conditions: in vivo
[5] = Clearance in Wistar rat at 10 mg/kg, iv by LC-MS/MS analysis; format: ADME, organism-based; conditions: in vivo
[6] = Ratio of drug uptake in Wistar rat brain to plasma at 10 mg/kg, po by LC-MS/MS analysis; format: ADME, organism-based; conditions: read-out: BPR
[7] = target: Alpha-2C adrenergic receptor (Homo sapiens) (UniProt P18825); assay: Inhibition of recombinant human adrenergic alpha 2C receptor expressed in CHOK1 cells at 1 uM; format: cell-based
Alpha-2C adrenergic receptor (Homo sapiens), sequence (P18825 whole entry): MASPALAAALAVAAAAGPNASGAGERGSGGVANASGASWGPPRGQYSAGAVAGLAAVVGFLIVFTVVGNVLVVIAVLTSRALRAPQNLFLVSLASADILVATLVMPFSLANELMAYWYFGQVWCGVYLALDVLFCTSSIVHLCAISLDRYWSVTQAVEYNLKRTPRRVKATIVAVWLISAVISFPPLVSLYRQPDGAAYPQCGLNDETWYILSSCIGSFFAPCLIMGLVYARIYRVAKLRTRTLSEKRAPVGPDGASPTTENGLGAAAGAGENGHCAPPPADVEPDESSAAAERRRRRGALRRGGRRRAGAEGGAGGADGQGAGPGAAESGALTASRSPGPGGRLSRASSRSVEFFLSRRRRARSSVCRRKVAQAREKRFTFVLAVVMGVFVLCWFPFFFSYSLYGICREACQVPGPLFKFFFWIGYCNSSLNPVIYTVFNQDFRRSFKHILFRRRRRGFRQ

[8] = target: Alpha-2C adrenergic receptor (Homo sapiens, UniProt P18825); assay: Inhibition of recombinant human adrenergic alpha 2C receptor expressed in CHO cells assessed as inhibition of 5-HT stimulated cAMP accumulation after 4 hrs by luciferase reporter gene assay; format: functional, cell-based
Alpha-2C adrenergic receptor, sequence (P18825 whole entry): as above

[9] = Apparent permeability of the compound in human Caco2 cells at 10 uM measured up to 120 mins by LC-MS/MS analysis; format: ADME, cell-based; conditions: Caco-2
Summary of the method: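 Permeability in Caco-2 intestinal epithelial monolayers, measured apical-to-basolateral and basolateral-to-apical; efflux ratio taken as Papp(B-A)/Papp(A-B).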

[10] = AUC (0 to t) in Beagle dog at 10 mg/kg, po; format: ADME, organism-based, Canis lupus familiaris; conditions: in vivo
[11] = Terminal half life in Beagle dog at 10 mg/kg, po; format: ADME, organism-based, Canis lupus familiaris; conditions: in vivo, read-out: beta t1/2 (converted)
Summary of the method: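 Beagle dogs received 10 mg/kg p.o. and 3 mg/kg i.v. in a pharmacokinetic study. From plasma exposure the authors derived AUC0-t, terminal half-life, intravenous clearance, volume of distribution and absolute oral bioavailability.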

[12] = target: T1, Cytochrome P450 1A2 (Homo sapiens, UniProt P05177); assay: Inhibition of CYP1A2 in human liver microsomes in presence of NADPH by LC-MS/MS analysis; format: ADME
T1 sequence (P05177 whole entry, canonical isoform): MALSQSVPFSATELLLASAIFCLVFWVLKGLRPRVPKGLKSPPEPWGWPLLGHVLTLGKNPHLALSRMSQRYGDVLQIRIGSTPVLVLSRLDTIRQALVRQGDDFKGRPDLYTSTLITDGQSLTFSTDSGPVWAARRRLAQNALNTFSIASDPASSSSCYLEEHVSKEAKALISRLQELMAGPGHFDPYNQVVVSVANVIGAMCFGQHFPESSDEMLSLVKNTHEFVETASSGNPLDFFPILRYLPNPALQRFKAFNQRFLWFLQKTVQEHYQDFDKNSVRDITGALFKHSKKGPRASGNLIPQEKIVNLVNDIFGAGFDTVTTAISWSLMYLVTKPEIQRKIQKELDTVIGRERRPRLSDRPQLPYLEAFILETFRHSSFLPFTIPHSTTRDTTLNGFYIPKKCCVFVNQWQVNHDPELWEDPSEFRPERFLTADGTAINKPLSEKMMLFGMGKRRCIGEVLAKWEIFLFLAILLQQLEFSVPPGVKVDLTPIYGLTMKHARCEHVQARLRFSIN
Summary of the method: (§1)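 Pooled human liver microsomes. IC50 determined from isoform-specific marker activities for CYP1A2, 2A6, 2B6, 2C8, 2C9, 2C19 (mephenytoin hydroxylation) and 2E1.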

[13] = test system: Hepatocyte; assay: Induction of CYP3A4 mRNA expression in human hepatocytes at 0.01 to 1 uM after 3 days by qRT-PCR analysis; format: ADME, cell-based; conditions: 72 h
Summary of the method: (§2)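 Plateable human hepatocytes exposed to 0.01, 0.1 and 1.0 μM. CYP1A2, CYP2B6 and CYP3A4 induction read as both mRNA expression and enzyme activity.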

[14] = test system: Hepatocyte; assay: Induction of CYP1A2 mRNA expression in human hepatocytes at 0.01 to 1 uM after 3 days by qRT-PCR analysis; format: ADME, cell-based; conditions: 72 h; summary of the method: as §2
[15] = target: Cytochrome P450 2B6 (Homo sapiens, UniProt P20813); assay: Inhibition of CYP2B6 in human liver microsomes in presence of NADPH by LC-MS/MS analysis; format: ADME; summary of the method: as §1
Cytochrome P450 2B6, sequence (P20813 whole entry): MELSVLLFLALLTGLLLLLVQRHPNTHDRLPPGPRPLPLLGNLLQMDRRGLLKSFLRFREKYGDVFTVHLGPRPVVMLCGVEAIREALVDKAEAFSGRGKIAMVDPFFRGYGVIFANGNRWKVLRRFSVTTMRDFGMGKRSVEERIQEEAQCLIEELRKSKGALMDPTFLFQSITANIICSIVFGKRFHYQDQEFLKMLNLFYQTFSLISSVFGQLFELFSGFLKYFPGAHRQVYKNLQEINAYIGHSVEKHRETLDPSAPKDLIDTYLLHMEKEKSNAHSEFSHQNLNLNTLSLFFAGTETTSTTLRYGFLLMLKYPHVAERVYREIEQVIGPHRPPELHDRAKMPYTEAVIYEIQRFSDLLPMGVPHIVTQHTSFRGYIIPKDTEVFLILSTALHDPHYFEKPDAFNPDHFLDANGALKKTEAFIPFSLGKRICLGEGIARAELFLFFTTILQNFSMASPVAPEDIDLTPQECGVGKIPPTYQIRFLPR

[16] = target: Cytochrome P450 2C8 (Homo sapiens, UniProt P10632); assay: Inhibition of CYP2C8 in human liver microsomes in presence of NADPH by LC-MS/MS analysis; format: ADME; summary of the method: as §1
Cytochrome P450 2C8, sequence (P10632 whole entry): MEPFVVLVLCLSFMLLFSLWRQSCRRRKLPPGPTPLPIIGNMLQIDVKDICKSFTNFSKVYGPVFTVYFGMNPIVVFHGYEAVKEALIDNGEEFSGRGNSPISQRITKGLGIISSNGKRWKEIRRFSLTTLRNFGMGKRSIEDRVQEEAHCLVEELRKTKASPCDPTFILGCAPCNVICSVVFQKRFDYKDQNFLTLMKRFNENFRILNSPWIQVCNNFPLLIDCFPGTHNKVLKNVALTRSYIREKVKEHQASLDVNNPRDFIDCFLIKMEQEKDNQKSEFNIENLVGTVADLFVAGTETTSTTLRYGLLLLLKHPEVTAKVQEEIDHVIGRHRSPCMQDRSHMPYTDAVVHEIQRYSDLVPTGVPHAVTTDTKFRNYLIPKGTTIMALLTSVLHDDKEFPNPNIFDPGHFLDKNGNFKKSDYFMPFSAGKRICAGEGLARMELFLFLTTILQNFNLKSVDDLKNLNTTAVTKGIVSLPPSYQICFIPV

[17] = target: Cytochrome P450 2C9 (Homo sapiens, UniProt P11712); assay: Inhibition of CYP2C9 in human liver microsomes in presence of NADPH by LC-MS/MS analysis; format: ADME; summary of the method: as §1
Cytochrome P450 2C9, sequence (P11712 whole entry): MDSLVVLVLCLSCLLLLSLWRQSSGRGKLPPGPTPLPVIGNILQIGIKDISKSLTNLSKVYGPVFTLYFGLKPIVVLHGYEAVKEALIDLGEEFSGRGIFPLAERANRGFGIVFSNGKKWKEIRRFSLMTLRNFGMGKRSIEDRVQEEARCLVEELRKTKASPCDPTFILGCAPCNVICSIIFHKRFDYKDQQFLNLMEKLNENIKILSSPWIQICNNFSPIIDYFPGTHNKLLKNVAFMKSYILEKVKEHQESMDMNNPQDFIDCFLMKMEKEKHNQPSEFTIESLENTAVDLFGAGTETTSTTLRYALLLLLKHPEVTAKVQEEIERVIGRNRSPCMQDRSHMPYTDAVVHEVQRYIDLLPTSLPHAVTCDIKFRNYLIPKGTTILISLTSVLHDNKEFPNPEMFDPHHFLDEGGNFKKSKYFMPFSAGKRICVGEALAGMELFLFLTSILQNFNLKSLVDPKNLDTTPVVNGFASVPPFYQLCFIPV

[18] = target: Cytochrome P450 2E1 (Homo sapiens, UniProt P05181); assay: Inhibition of CYP2E1 in human liver microsomes in presence of NADPH by LC-MS/MS analysis; format: ADME; summary of the method: as §1
Cytochrome P450 2E1, sequence (P05181 whole entry): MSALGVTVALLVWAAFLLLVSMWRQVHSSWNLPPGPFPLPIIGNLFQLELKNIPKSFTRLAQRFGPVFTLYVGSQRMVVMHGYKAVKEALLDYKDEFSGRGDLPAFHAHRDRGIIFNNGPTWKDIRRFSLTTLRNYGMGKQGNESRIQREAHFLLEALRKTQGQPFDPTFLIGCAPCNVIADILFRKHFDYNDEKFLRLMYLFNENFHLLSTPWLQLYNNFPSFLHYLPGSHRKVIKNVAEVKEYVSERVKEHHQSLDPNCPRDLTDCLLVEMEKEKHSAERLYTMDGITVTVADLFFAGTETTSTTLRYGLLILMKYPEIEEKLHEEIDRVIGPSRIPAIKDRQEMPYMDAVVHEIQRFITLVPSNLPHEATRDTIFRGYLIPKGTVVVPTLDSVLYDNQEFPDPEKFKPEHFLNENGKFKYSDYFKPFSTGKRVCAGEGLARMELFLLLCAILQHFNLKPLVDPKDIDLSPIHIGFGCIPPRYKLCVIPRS

[19] = target: T1, Cytochrome P450 1A2; assay: Induction of CYP1A2 activity in human hepatocytes at 0.01 to 1 uM preincubated for 3 days followed by substrate addition measured after 30 mins; format: ADME, cell-based; conditions: 0.5 h; summary of the method: as §2
[20] = test system: Rattus norvegicus; assay: Cognitive enhancing effect in contextual fear conditioning rat model assessed as reversal of scopolamine-induced emotional memory deficits at 1 to 10 mg/kg, po administered for 1 hr followed by scopolamine challenge for 120 mins; format: functional, organism-based
[21] = test system: Rattus norvegicus; assay: Effect on basal level of acetylcholine in Wistar rat ventral hippocampus at 1 to 3 mg/kg, po after 6 hrs by LC-MS/MS based microdialysis method; format: ADME, organism-based; conditions: in vivo
Summary of the method: (§3)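 Male Wistar rats (240−300 g) fitted under isoflurane with a ventral hippocampal guide cannula (AP −5.2, ML +5.0, DV −3.8 mm from bregma). Probe (4 mm membrane) inserted 16 h before study. Perfusion with aCSF pH 7.2 at 1.5 μL/min, 2 h stabilization, five basal 20-min samples. Test agent given p.o.; donepezil and memantine (1 mg/kg s.c. each) given 30 min later in combination arms. Dialysates collected 6 h (4 h for combination), acetylcholine measured by LC-MS/MS, expressed as % of mean basal.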

[22] = test system: Rattus norvegicus; assay: Increase in acetylcholine level in Wistar rat ventral hippocampus at 1 mg/kg, po in presence of 1 mg/kg of donepezil and memantine administered sc 30 mins post compound treatment measured after 4 hrs by LC-MS/MS based microdialysis method relative to control; format: functional; summary of the method: as §3
[23] = test system: Rattus norvegicus; assay: Increase in acetylcholine level in Wistar rat ventral hippocampus at 3 mg/kg, po in presence of 1 mg/kg of donepezil and memantine administered sc 30 mins post compound treatment measured after 4 hrs by LC-MS/MS based microdialysis method relative to control; format: functional; summary of the method: as §3
[24] = Solubility of the compound in water; format: physicochemical; conditions: buffer
[25] = test system: Salmonella typhimurium; assay: Mutagenicity in Salmonella typhimurium TA1537 in presence of metabolic activation; format: toxicity; conditions: salmonella enterica subsp. enterica serovar typhimurium
[26] = test system: Salmonella typhimurium; assay: Mutagenicity in Salmonella typhimurium TA1537 in absence of metabolic activation; format: toxicity; conditions: salmonella enterica subsp. enterica serovar typhimurium
[27] = test system: Salmonella typhimurium; assay: Mutagenicity in Salmonella typhimurium TA1535 in absence of metabolic activation; format: toxicity; conditions: salmonella enterica subsp. enterica serovar typhimurium
[28] = test system: Salmonella typhimurium; assay: Mutagenicity in Salmonella typhimurium TA98 in presence of metabolic activation; format: toxicity; conditions: salmonella enterica subsp. enterica serovar typhimurium
[29] = test system: Salmonella typhimurium; assay: Mutagenicity in Salmonella typhimurium TA100 in presence of metabolic activation; format: toxicity; conditions: salmonella enterica subsp. enterica serovar typhimurium
[30] = test system: Salmonella typhimurium; assay: Mutagenicity in Salmonella typhimurium TA100 in absence of metabolic activation; format: toxicity; conditions: salmonella enterica subsp. enterica serovar typhimurium
[31] = test system: Homo sapiens; assay: Toxicity in healthy elderly male human subjects administered as multiple ascending dose for 14 days; conditions: 336 h
[32] = test system: Rattus norvegicus; assay: Toxicity in Wistar rat assessed as induction of cholinergic side effects at 1 and 3 mg/kg, po in presence of 1 mg/kg of donepezil and memantine administered sc 30 mins post compound treatment measured after 4 hrs by LC-MS/MS based microdialysis method relative to control; format: organism-based; conditions: in vivo
Summary of the method: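 The probe (4 mm membrane) was inserted 16 h before the study and perfused with aCSF (pH 7.2) at 1.5 μL/min, with 2 h stabilization. Five 20-min basal samples were taken before oral compound. Donepezil and memantine (1 mg/kg s.c. each) were given 30 min later. Dialysates were collected for 4 h and acetylcholine measured by LC-MS/MS as % of basal. Comparison was against donepezil+memantine by two-way ANOVA.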

5-hydroxytryptamine receptor 4 (Homo sapiens), sequence (Q13639 whole entry): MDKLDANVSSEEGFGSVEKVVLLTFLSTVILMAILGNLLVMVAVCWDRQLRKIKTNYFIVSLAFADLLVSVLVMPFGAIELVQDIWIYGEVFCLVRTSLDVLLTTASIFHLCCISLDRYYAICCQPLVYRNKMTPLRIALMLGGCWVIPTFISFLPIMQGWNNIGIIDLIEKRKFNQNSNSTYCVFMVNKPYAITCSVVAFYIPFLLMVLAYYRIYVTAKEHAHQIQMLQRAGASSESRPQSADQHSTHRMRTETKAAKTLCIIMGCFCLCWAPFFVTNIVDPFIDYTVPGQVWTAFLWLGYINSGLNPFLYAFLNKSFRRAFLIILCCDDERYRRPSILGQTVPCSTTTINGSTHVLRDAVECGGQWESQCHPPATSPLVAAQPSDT

COc1ccc2c(c1)c(CN1CCN(C)CC1)cn2S(=O)(=O)c1ccccc1Br.CS(=O)(=O)O.O
Activity [1]: inactive | Activity [2]: inactive | Cmax [3]: 272 ng/mL | half-life [4]: 0.95 h | clearance [5]: 53 mL/min/kg | Kp [6]: 1.48 | inhibition [7]: > 50% | Kb [8]: 0.619 µM | Papp at 2 h, 10 µM [9]: 19.6 ×10⁻⁶ cm/s | AUC(0-t) [10]: 1360 ng·h/mL | half-life [11]: 3.5 h | pIC50 [12]: < 5.00 | Activity [13]: Non-Toxic | Activity [14]: Non-Toxic | pIC50 [15]: < 5.00 | pIC50 [16]: < 5.00 | pIC50 [17]: < 5.00 | pIC50 [18]: < 5.00 | Activity [19]: Not Active | Activity [20]: Active | Activity [21]: Non-Toxic | Activity [22]: 1383% | Activity [23]: 2136% | solubility [24]: 1200 mg/mL | Activity [25]: Non-Toxic | Activity [26]: Non-Toxic | Activity [27]: Non-Toxic | Activity [28]: Non-Toxic | Activity [29]: Non-Toxic | Activity [30]: Non-Toxic | Activity [31]: Non-Toxic | Activity [32]: Non-Toxic
